For eight compounds, Drug uptake results are on record in ChEMBL document CHEMBL2177068, “Modeling cellular pharmacokinetics of 14- and 15-membered macrolides with physicochemical properties” (J Med Chem, 2011).

SMILES strings stand for the structures.

Data set [1] can be described thus: Cellular uptake in normal human lung fibroblasts assessed as compound retention at 3 to 20 uM incubated for 3 hrs followed by drug washout measured after 3 hrs by LC-MS/MS analysis relative to initial drug accumulation. The format is ADME. A digest of the protocol: (§1)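 Cells loaded 3 h with 3-20 μM macrolide, then incubated 3 h in drug-free medium. Intracellular drug measured by LC-MS/MS before and after washout. Retention given as percentage of initially accumulated compound remaining in cells after washout.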

The nature of data set [2]: Cellular uptake in normal human lung fibroblast at 3 to 20 uM after 3 hrs by LC-MS/MS analysis relative to azithromycin. The format is ADME. A digest of the protocol: (§2)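 Cells (primary human BSMC, MDM, NHBE, PMN, T-lymphocytes, NHLF, or NCI-H292 lung carcinoma line) incubated 3 h with 3-20 μM macrolide; extracellular drug removed (PMNs washed through silicone oil, NCI-H292 washed with ice-cold PBS). Intracellular drug quantified by LC-MS/MS; accumulation expressed as % of azithromycin accumulation measured in the same experiment. Azithromycin reference run at 10 μM, normalized to total protein.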

A short description of data set [3]: Cellular uptake in human T lymphocytes at 3 to 20 uM after 3 hrs by LC-MS/MS analysis relative to azithromycin. To be noted: t-cell. The format is ADME, cell-based. The method in brief: as §2
A short description of data set [4]: Cellular uptake in human PMNC assessed as compound retention at 3 to 20 uM incubated for 3 hrs followed by drug washout measured after 3 hrs by LC-MS/MS analysis relative to initial drug accumulation. The format is ADME. The method in brief: as §1
Data set [5] is described as follows: Cellular uptake in human T lymphocytes assessed as compound retention at 3 to 20 uM incubated for 3 hrs followed by drug washout measured after 3 hrs by LC-MS/MS analysis relative to initial drug accumulation. To be noted: t-cell. The format is ADME, cell-based. A digest of the protocol:
as §1

A short description of data set [6]: Cellular uptake in human MDM at 3 to 20 uM after 3 hrs by LC-MS/MS analysis relative to azithromycin. The format is ADME. A digest of the protocol: as §2
Data set [7] can be described thus: Cellular uptake in human MDM assessed as compound retention at 3 to 20 uM incubated for 3 hrs followed by drug washout measured after 3 hrs by LC-MS/MS analysis relative to initial drug accumulation. The format is ADME. The method in brief: as §1
A short description of data set [8]: Cellular uptake in human BSMC at 3 to 20 uM after 3 hrs by LC-MS/MS analysis relative to azithromycin. The format is ADME. A digest of the protocol:
as §2

Data set [9] has as its system NCI-H292. Description: Cellular uptake in human […] cells at 3 to 20 uM after 3 hrs by LC-MS/MS analysis relative to azithromycin. The format is ADME, cell-based. The note with it: nci-h292, 3 h. A digest of the protocol:
as §2

A short description of data set [10]: Cellular uptake in human BSMC assessed as compound retention at 3 to 20 uM incubated for 3 hrs followed by drug washout measured after 3 hrs by LC-MS/MS analysis relative to initial drug accumulation. The format is ADME. A digest of the protocol: as §1
Data set [11] can be described thus: Cellular uptake in human PMNC at 3 to 20 uM after 3 hrs by LC-MS/MS analysis relative to azithromycin. The format is ADME. The method in brief: as §2
Data set [12] can be described thus: Cellular uptake in human NHBE assessed as compound retention at 3 to 20 uM incubated for 3 hrs followed by drug washout measured after 3 hrs by LC-MS/MS analysis relative to initial drug accumulation. The format is ADME. A digest of the protocol:
as §1

For data set [13], the system named is NCI-H292. Description: Cellular uptake in human NCI-H292 cells assessed as compound retention at 3 to 20 uM incubated for 3 hrs followed by drug washout measured after 3 hrs by LC-MS/MS analysis relative to initial drug accumulation. The format is ADME, cell-based. The note with it: nci-h292, 3 h. The method in brief: as §1
A short description of data set [14]: Cellular uptake in human NHBE at 3 to 20 uM after 3 hrs by LC-MS/MS analysis relative to azithromycin. The format is ADME. A digest of the protocol:
as §2

For `CC[C@H]1OC(=O)[C@H](C)[C@@H](O[C@H]2C[C@@](C)(OC)[C@@H](OC(=O)CN(CC)CC)[C@H](C)O2)[C@H](C)[C@@H](O[C@@H]2O[C@H](C)C[C@H](N(C)C)[C@H]2O)[C@](C)(OC)C[C@@H](C)C(=O)N[C@H](C)[C@@H](O)[C@]1(C)O`, the Drug uptake worked out at 63% in data set [1]; 256% in data set [2]; 41% in data set [3]; 74% in data set [4]; 6% in data set [5]; 148% in data set [6]. The Drug uptake in [7] is reported as 56%; in data set [8], 83%; in the data set with NCI-H292 [9] it was 121%; in [10] it was 27%; in data set [11], 118%; in [12] it was 33%. In addition, the Drug uptake with NCI-H292 [13] turned out to be 48%; in data set [14], 101%.

Regarding `CCCCCCCC(=O)NCCCN(C)[C@H]1C[C@@H](C)O[C@@H](O[C@@H]2[C@@H](C)[C@H](O[C@H]3C[C@@](C)(OC)[C@@H](O)[C@H](C)O3)[C@@H](C)C(=O)O[C@H](CC)[C@@](C)(O)[C@H](O)[C@@H](C)N(C)C[C@H](C)C[C@@]2(C)O)[C@@H]1O`, the Drug uptake in [1] is reported as 78%; in data set [2], 1699%; in data set [3] it was 460%; in [4], 85%; in [5], 19%; in data set [6], 1235%. In addition, the Drug uptake in [7] turned out to be 100%; in data set [8], 598%; in the data set with NCI-H292 [9], 457%; in data set [10], 47%; in data set [11], 663%; in data set [12], 57%. In addition, the figures for the Drug uptake (in the data set on NCI-H292 [13]; in [14]) were 51% and 422%, respectively.

On to `CCCCCCCC(=O)NCCCN1C[C@H](C)C[C@@](C)(O)[C@H](O[C@@H]2O[C@H](C)C[C@H](N(C)C)[C@H]2O)[C@@H](C)[C@H](O[C@H]2C[C@@](C)(OC)[C@@H](O)[C@H](C)O2)[C@@H](C)C(=O)O[C@H](CC)[C@@](C)(O)[C@H](O)[C@H]1C`, for which the Drug uptake is on record as 84% in data set [1]; 122% in data set [2]; 127% in [3]; 77% in data set [4]; 30% in data set [5]; 120% in data set [6]. Further, the Drug uptake is given as 83% in [7]; 111% in [8]; 207% with NCI-H292 [9]; 57% in data set [10]; 146% in data set [11]; 71% in data set [12]. In addition, the Drug uptake is on record as 69% in the data set with NCI-H292 [13] and 135% in [14].

`CC[C@H]1OC(=O)[C@H](C)[C@@H](O[C@H]2C[C@@](C)(OC)[C@@H](O)[C@H](C)O2)[C@H](C)[C@@H](O[C@@H]2O[C@H](C)C[C@H](N(C)C)[C@H]2O)[C@](C)(OC)C[C@@H](C)C(=O)N[C@H](C)[C@@H](O)[C@]1(C)O`: the Drug uptake is recorded as 35% in [1]; 9% in data set [2]; 5% in data set [3]; 37% in data set [4]; 2% in [5]; 11% in data set [6]. Further, the Drug uptake in [7] came to 8%; in data set [8] it was 5%; in the data set on NCI-H292 [9] it was 10%; in data set [10] it was 0%; in data set [11], 13%; in data set [12], 16%. The Drug uptake with NCI-H292 [13] was 23%; in data set [14], 11%.

With `CC[C@H]1OC(=O)[C@H](C)[C@@H](O)[C@H](C)[C@@H](O)[C@](C)(O)C[C@@H](C)CN(C)[C@H](C)[C@@H](O)[C@]1(C)O` [AZITHROMYCIN AGLYCONE], the Drug uptake in data set [1] is reported as 0%; in [2], 54%; in [3], 5%; in [4] it was 0%; in data set [5], 1%; in data set [6], 28%. Moreover, the Drug uptake is 3% in [7]; 9% in data set [8]; 13% with NCI-H292 [9]; 0% in [10]; 17% in [11]; 0% in data set [12]. Further, the Drug uptake in the data set with NCI-H292 [13] came out at 0%; in [14], 8%.

Turning to `CC[C@H]1OC(=O)[C@H](C)[C@@H](O[C@H]2C[C@@](C)(OC)[C@@H](O)[C@H](C)O2)[C@H](C)[C@@H](O[C@@H]2O[C@H](C)C[C@H](N(C)C)[C@H]2O)[C@](C)(O)C[C@@H](C)CN(C)[C@H](C)[C@@H](O)[C@]1(C)O` [AZITHROMYCIN], the Drug uptake in data set [1] worked out at 80%; in [2], 100%; in data set [3] it was 100%; in data set [4], 79%; in data set [5], 38%; in data set [6], 100%. For the same compound, the Drug uptake in [7] worked out at 93%; in data set [8], 100%; with NCI-H292 [9], 100%; in [10] it was 54%; in data set [11] it was 100%; in data set [12] it was 63%. Moreover, the Drug uptake with NCI-H292 [13] was 77%; in data set [14] it was 100%.

Consider `CC[C@H]1OC(=O)[C@H](C)[C@@H](O[C@H]2C[C@@](C)(OC)[C@@H](O)[C@H](C)O2)[C@H](C)[C@@H](O[C@@H]2O[C@H](C)C[C@H](N(C)C)[C@H]2O)[C@](C)(OC)C[C@@H](C)C(=O)[C@H](C)[C@@H](O)[C@]1(C)O` [CLARITHROMYCIN], for which the Drug uptake in [1] was 1%; in data set [2], 127%; in data set [3] it was 16%; in data set [4] it was 2%; in data set [5] it was 2%; in [6] it was 66%. Further, the Drug uptake stood at 4% in data set [7]; 36% in [8]; 35% in the data set with NCI-H292 [9]; 1% in data set [10]; 36% in [11]; 0% in [12]. Moreover, the Drug uptake with NCI-H292 [13] is 1%; in data set [14], 25%.

In the case of `CC[C@H]1OC(=O)[C@H](C)[C@@H](O)[C@H](C)[C@@H](O[C@@H]2O[C@H](C)C[C@H](N(C)C)[C@H]2O)[C@](C)(O)C[C@@H](C)CN(C)[C@H](C)[C@@H](O)[C@]1(C)O` [DESCLADINOSYL AZITHROMYCIN], the Drug uptake worked out at 70% in data set [1]; 52% in [2]; 52% in data set [3]; 68% in [4]; 46% in [5]; 79% in data set [6]. Besides, the Drug uptake is recorded as 81% in data set [7]; 75% in data set [8]; 56% in the data set on NCI-H292 [9]; 63% in [10]; 42% in [11]; 74% in data set [12]. In addition, the values for the Drug uptake (in the data set on NCI-H292 [13]; in data set [14]) were 77% and 52%, respectively.
